Assay outcomes as filed in PubChem.
An excerpt weighted towards active compounds, which were near 4% of everything screened.
TAAR1 antagonist: human TAAR1 antagonism. Q96RJ0. CHO RD-HGA16 TAAR1, Fluo-8 calcium fluorescence, antagonist. inhibition, % at 3 µM. 1.5% of 360,000 active. AID 624466;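 active = inhibition above a per-plate cutoff, the mean inhibition of test compounds on that plate plus 3 SD, cut at about 49% in these data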
Target sequence (Q96RJ0 whole entry, looked up): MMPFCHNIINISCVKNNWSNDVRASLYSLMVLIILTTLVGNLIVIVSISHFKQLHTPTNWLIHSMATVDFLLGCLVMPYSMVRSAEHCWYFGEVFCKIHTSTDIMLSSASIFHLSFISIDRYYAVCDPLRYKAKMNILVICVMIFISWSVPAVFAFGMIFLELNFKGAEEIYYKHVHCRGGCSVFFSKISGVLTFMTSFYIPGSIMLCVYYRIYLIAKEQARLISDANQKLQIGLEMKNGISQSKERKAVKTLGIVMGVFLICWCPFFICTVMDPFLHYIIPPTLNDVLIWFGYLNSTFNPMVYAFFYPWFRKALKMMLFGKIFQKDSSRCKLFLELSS
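Material: CHO RD-HGA16 cells bearing hTAAR1; compound dosing: one-point dosing, 3 µM nominal final; schedule: dye loading 75 min at 37 °C, then 30 min room temperature; measured by: calcium fluorescence with Fluo-8; control set: vehicle and agonist controls; replication: n of 1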
CHO parental Ca: counter-screen: ATP calcium response change in parental CHO cells; parental CHO-K1, ATP-induced calcium, Fluo-8 fluorescence; inhibition, % at 5.6 µM; 0.63% of 330,000 active;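 active = inhibition above that plate's mean sample inhibition plus 3 SD, cut at about 26% in these data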
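Assay system: parental CHO cells; Read-out basis: percent inhibition of ATP-evoked calcium rise, normalized to controls; Benchmarks: ATP and no-ATP DMSO wells; Compound dosing: single nominal dose of 5.6 µM per compound; Signal: Fluo-8 calcium dye fluorescence; Also added: ATP as calcium-mobilizing challenge; Repeats: singlicate.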
OX1R antag-1: antagonists of human orexin 1 receptor (OX1R); O43613; OX1R-expressing cells, FRET antagonist read-out; inhibition, % at 6.6 µM; 1.8% of 330,000 active; AID 485270; in the data active = inhibition mostly above about 38%, no sharp cut-off; inactive = mostly below about 40%
OX1R antag-2: antagonists of human orexin 1 receptor; O43613; inhibition, % at 5 µM; 0.43% of 330,000 active; AID 434989; CHO/OX1R cells, Fluo-8 calcium fluorescence, orexin A;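 active = inhibition above its plate's threshold, mean inhibition of all tested compounds on the plate plus 3 SD, cut at about 37% in these data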
TAAR1 agonist: agonists of human TAAR1. CHO RD-HGA16 TAAR1, Fluo-8 calcium fluorescence; vehicle wells 0%, saturating PEA agonist 100%. activation, % at 3 µM. 0.99% of 360,000 active. AID 624467;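 active = activation above the mean activation of all test compounds in the run plus 3 SD, cut at about 38% in these data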
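System: CHO-derived RD-HGA16 cells with stable Gα16 and human TAAR1. Times: 17-24 h plating, Fluo-8 75 min 37 °C, 30 min RT. Measured by: calcium-sensitive Fluo-8 signal, excitation 470-495, emission 515-575 nm. Read-out basis: % activation relative to PEA EC100 response. Control set: DMSO and PEA EC100. Repeats: no replicates (n 1).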
TAAR1 nonsel count: nonselective antagonist in TAAR1 antagonist counter-screen | AID 651780 | 77% of 2,400 active | counterscreen cell line, calcium fluorescence, antagonist mode | inhibition, % at 3 µM | shares compounds with TAAR1 antagonist; in the data active = inhibition above about 22%;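 also: CHO-Ga16 host cells stimulated with ATP at an EC80 level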
TAAR1 ant conf: human TAAR1 antagonism, confirmed. 40% of 2,400 active. TAAR1-expressing cells, fluorescence antagonist read-out. shares compounds with TAAR1 antagonist. inhibition, % at 3 µM; in the data active = inhibition above about 49%;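 also: CHO-Ga16 host cells challenged with agonist PEA near its EC80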
Ga16 nonsel ag: nonselective Ga16 agonist in TAAR1 antagonist counter-screen; Ga16-expressing cells, calcium fluorescence, agonist counterscreen; AID 651953; activation, % at 3 µM; 18% of 2,400 active; shares compounds with TAAR1 antagonist; in the data active = activation above about 12%
TAAR1 ag counter: counter-screen for human TAAR1 antagonists: TAAR1 agonists; shares compounds with TAAR1 antagonist; activation, % at 3 µM; 2% of 2,400 active; AID 651955; hTAAR1 cell line, fluorescence activation, agonist mode; in the data active = activation above about 37%;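 also: CHO cells stably expressing TAAR1 with calcium dye readout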
A number is an active result; . = inactive; / = not tested or not shown.

SMILES	TAAR1 antagonist	CHO parental Ca	OX1R antag-1	OX1R antag-2	TAAR1 agonist	TAAR1 nonsel count	TAAR1 ant conf	Ga16 nonsel ag	TAAR1 ag counter
COc1ccc(C(=O)Nc2cccc(C(=O)N/N=C/c3ccc(OC)cc3OC)c2)cc1	.	.	.	.	.	/	/	/	/
COCCCNC(=O)[C@H]1O[C@@H](n2cnc3c(=O)[nH]c(N)nc32)[C@H](O)[C@@H]1O	.	/	/	/	.	/	/	/	/
CCS(=O)(=O)N1Cc2ccccc2CC1C(=O)Nc1nnc(SCc2ccc(C#N)cc2)s1 (stereo not given)	68	.	.	.	.	34	56	12	.
COc1ccc2c(c1)CC/C(=C\c1ccc(OC)c(Cn3cccn3)c1)C2=O	60	.	.	.	.	34	51	.	.
CC(OC(=O)[C@H](C)N=C1NS(=O)(=O)c2ccccc21)C(=O)Nc1ccc(F)c(F)c1F (stereo not given in full)	.	/	/	/	.	/	/	/	/
CCC(C(=O)OCC(=O)Nc1ccc(SC(F)F)cc1)c1ccccc1 (stereo not given)	62.5	/	/	/	.	39.4	52.6	.	.
Cc1cc(C)c(C#N)c(SCC(O)CS(=O)(=O)Cc2ccccc2)n1 (stereo not given)	.	.	.	.	.	/	/	/	/
Cc1c(C(=O)NCc2ccc(Cl)c(Cl)c2)sc(=O)n1Cc1ccc(S(C)(=O)=O)cc1	71.7	/	/	/	.	34.9	.	13.8	.
O=C(Nc1ccncc1)c1cc(-c2cccc(Br)c2)nc2ccccc12	.	.	.	.	.	/	/	/	/
Clc1ccc(Cn2ncc3c(N4CCCC4)ncnc32)cc1	.	.	.	.	.	/	/	/	/
Cc1c(C(=O)N2CCOCC2)c(S(=O)(=O)N2CCN(c3ccc(Cl)cc3)CC2)c(C)n1C	.	.	.	.	.	/	/	/	/
CSc1ccccc1NC(=O)CN(C)Cc1ccc(Br)cc1	.	.	.	.	.	/	/	/	/
COc1ccc(-c2csc(NC(=O)CN3C(=O)C4CCCCC4C3=O)n2)cc1OC (stereo not given)	52	.	.	.	.	24	.	13	.
CCNC(=O)NC(=O)C(C)Oc1ccc(Br)cc1Br (stereo not given)	.	.	.	.	.	/	/	/	/
CCOC(=O)c1cnc2ccc(C)cc2c1Nc1ccc(N2CCOCC2)cc1	61	.	.	.	.	30	58	13	.
COc1ccc(CNC(=O)C[C@H]2C(=O)N(CCc3ccccc3)C[C@@H]2Cc2ccccc2)cc1	56	.	.	.	.	.	.	.	.
CC1CCN(C(=O)C(NS(=O)(=O)c2cccc3nsnc23)c2ccccc2)CC1 (stereo not given)	.	.	.	.	.	/	/	/	/
CCc1nnc(NC(=O)CCC(=O)NCCc2ccc(OC)c(OC)c2)s1	.	.	.	.	.	/	/	/	/
CCc1ccc(NC(=S)N(Cc2cccc(Br)c2)CC2CCC(C(=O)O)CC2)cc1 (stereo not given)	61	.	.	.	.	.	.	.	.
CCOC(=O)N1CCN(C(=O)CSc2nc3c([nH]c4ccccc43)c(=O)n2CCOC)CC1	55	.	.	.	.	28	.	.	.
O=c1c2ccc([N+](=O)[O-])cc2ncn1CCOc1cccc(Br)c1	71	.	.	.	.	30	56	.	.
CCOC(=O)C1=C(COC(=O)/C=C/c2cccc(OC)c2OC)NC(=O)NC1C (stereo not given)	73	.	.	.	.	25	52	12	.
CC(C)C[C@H](NC(=O)c1nc[nH]c1C(=O)NC1CCN(C(=O)OC(C)(C)C)CC1)C(=O)OC(C)(C)C	.	.	.	.	.	/	/	/	/
Cc1c(C(=O)O)cccc1-c1ccc(/C=C2/NC(=O)N(c3ccccc3)C2=O)o1	.	.	.	.	.	/	/	/	/
CS(=O)c1nc(-c2ccc(Br)cc2)cc(-c2ccccc2)c1C#N (stereo not given)	69.7	83.9	.	81.2	.	27.1	53.0	.	.
SMILES	TAAR1 antagonist	CHO parental Ca	OX1R antag-1	OX1R antag-2	TAAR1 agonist	TAAR1 nonsel count	TAAR1 ant conf	Ga16 nonsel ag	TAAR1 ag counter
Cn1cc(CN2C[C@]3(C)C[C@H]2CC(C)(C)C3)c(-c2ccc3c(c2)OCCO3)n1	.	.	.	.	.	/	/	/	/
O=C(O)Cc1ccc(S(=O)(=O)Nc2ccccc2C(=O)O)cc1	.	.	.	.	.	/	/	/	/
COc1ccc(CCNC(=O)c2cc(-c3ccccc3)c(N3CCOCC3)s2)cc1OC	67	.	.	.	.	25	.	.	.
O=C(Nc1cccc(-c2csc(Nc3ccccc3)n2)c1)c1cc([N+](=O)[O-])cc(C(F)(F)F)c1	55	.	.	.	.	.	.	.	.
COc1ccc(Nc2nc(C(=O)N3CCc4cc(OC)c(OC)cc4C3)cs2)cc1	57	.	.	.	.	22	.	.	.
O=[N+]([O-])c1ccc(/C=N/Nc2ccc3ccccc3c2)o1	76	42	.	.	.	52	65	19	.
Clc1cccc(-c2nc(NCCN3CCOCC3)c3ccccc3n2)c1	64	.	.	.	.	32	55	16	.
COc1ccc(CCNC2=C(Cl)C(=O)N(CCc3ccc(OC)c(OC)c3)C2=O)cc1OC	74	.	.	.	.	44	60	.	.
CCCCn1c(O)c(N=NC(=O)c2ccco2)c2ccccc21	52	.	.	.	.	.	.	.	.
Cc1noc(C)c1S(=O)(=O)N1CCCCC1c1cc(C(=O)Nc2cccc3c2CCCC3)no1 (stereo not given)	.	/	/	/	.	/	/	/	/
Cc1ccccc1-c1oc(C)c(C)[n+]1[O-]	.	.	.	.	.	/	/	/	/
COc1ccc(C(=O)Nc2ccc(-c3cn4ccsc4n3)cc2)cc1S(=O)(=O)N1CCOCC1	62	.	.	.	.	25	49	.	.
Cc1ccc(C(=O)Nc2cccc(-c3ccc(N4CCOCC4)nn3)c2)cc1[N+](=O)[O-]	60	.	.	.	.	.	.	.	.
COc1cccc(C=Nc2ccc(N3CCOCC3)cc2)c1O	.	.	.	.	.	/	/	/	/
O=C(N/N=C\c1ccc([N+](=O)[O-])o1)c1cncc(Br)c1	.	.	.	.	.	/	/	/	/
NS(=O)(=O)c1ccc(CCNC(=O)c2ccc3c(c2)N(Cc2ccccc2)CCS3)cc1	83	.	70	.	.	39	62	.	.
Cc1ccc(-n2c(C)cc(/C=N/NC(N)=S)c2C)cc1	90	.	.	.	.	.	91	.	.
O=C(/C=C/c1c[nH]c2ccccc12)c1ccccc1	.	.	.	.	.	/	/	/	/
CC1CCC(NC(=O)C2CC(=O)N(c3ccc(Cl)cc3)C2)CC1 (stereo not given)	.	.	.	.	.	/	/	/	/
C=CCSc1nc(C)c(CC=C)c(=O)[nH]1	.	.	.	.	.	/	/	/	/
Cc1c(C(=O)N/N=C/c2cccnc2)sc(=S)n1C	.	.	.	.	.	/	/	/	/
